Assay results published in ChEMBL document CHEMBL3045304, “Sesquiterpene lactones with potential use as natural herbicide models. 2. guaianolides” (2000).
Active and inactive are the calls of the source. The calls are words filed in the database; no cut-off is given here.

How the values were obtained:
Lepidium sativum [1] = experiment: Stimulation of root length of Lepidium sativum at 0.1 mM or 1 mM after 5 days relative to untreated control; type: functional
Solanum lycopersicum [2] = experiment: Inhibition of hypocotyl length of Solanum lycopersicum cv. Tres Cantos (tomato) at 0.1 mM or 1 mM after 5 days relative to untreated control; type: functional
In short: (§1)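 Lettuce and tomato seeds, 25 per dish on filter paper, received 5 mL test solution. Incubation was 5 days in the dark at 25 °C, with four replicates per concentration. Solutions were made at 10^-3 or 10^-4 M in 10 mM MES, diluted serially, and adjusted to pH 6.0. Parallel controls were run. Results are % difference from control.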

Lepidium sativum [3] = experiment: Inhibition of root length of Lepidium sativum at 0.1 mM or 1 mM after 4 days relative to untreated control
Solanum lycopersicum [4] = experiment: Stimulation of germination of Solanum lycopersicum cv. Tres Cantos (tomato) at 0.1 mM or 1 mM after 5 days relative to untreated control; type: functional; in short: as §1
Lactuca sativa [5] = experiment: Stimulation of root length of Lactuca sativa cv. Roman (lettuce) at 0.1 mM or 1 mM after 5 days relative to untreated control; type: functional; in short: as §1
Lepidium sativum [6] = experiment: Inhibition of germination of Lepidium sativum at 0.1 mM or 1 mM after 4 days relative to untreated control; design: scale not given: the % may be the effect or the level left
Solanum lycopersicum [7] = experiment: Inhibition of germination of Solanum lycopersicum cv. Tres Cantos (tomato) at 0.1 mM or 1 mM after 5 days relative to untreated control; type: functional; in short: as §1
Triticum aestivum [8] = experiment: Inhibition of hypocotyl length of Triticum aestivum cv. Cortex (wheat) at 0.1 mM or 1 mM after 5 days relative to untreated control; type: functional
In short: (§2)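 Wheat: 10 seeds per dish on filter paper with 5 mL test solution, 5 days in the dark at 25 °C, 10 replicates per concentration. Stock test solutions were 10^-3 or 10^-4 M in 10 mM MES, with lower levels made by dilution, all at pH 6.0. Parallel controls were run. Output is % difference from control.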

Triticum aestivum [9] = experiment: Inhibition of germination of Triticum aestivum cv. Cortex (wheat) at 0.1 mM or 1 mM after 5 days relative to untreated control; type: functional; in short: as §2
Allium cepa [10] = experiment: Inhibition of root length of Allium cepa cv. Valenciana (onion) at 0.1 mM or 1 mM after 5 days relative to untreated control; type: functional
Triticum aestivum [11] = experiment: Stimulation of root length of Triticum aestivum cv. Cortex (wheat) at 0.1 mM or 1 mM after 5 days relative to untreated control; type: functional; in short: as §2
Lactuca sativa [12] = experiment: Inhibition of germination of Lactuca sativa cv. Roman (lettuce) at 0.1 mM or 1 mM after 5 days relative to untreated control; type: functional; in short: as §1
Allium cepa [13] = experiment: Inhibition of germination of Allium cepa cv. Valenciana (onion) at 0.1 mM or 1 mM after 5 days relative to untreated control; type: functional
Solanum lycopersicum [14] = experiment: Inhibition of root length of Solanum lycopersicum cv. Tres Cantos (tomato) at 0.1 mM or 1 mM after 5 days relative to untreated control; type: functional; in short: as §1
Allium cepa [15] = experiment: Stimulation of germination of Allium cepa cv. Valenciana (onion) at 0.1 mM or 1 mM after 7 days relative to untreated control
Lactuca sativa [16] = experiment: Inhibition of hypocotyl length of Lactuca sativa cv. Roman (lettuce) at 0.1 mM or 1 mM after 5 days relative to untreated control; type: functional; in short: as §1
Solanum lycopersicum [17] = experiment: Stimulation of hypocotyl length of Solanum lycopersicum cv. Tres Cantos (tomato) at 0.1 mM or 1 mM after 5 days relative to untreated control; type: functional; in short: as §1
Allium cepa [18] = experiment: Stimulation of root length of Allium cepa cv. Valenciana (onion) at 0.1 mM or 1 mM after 5 days relative to untreated control; type: functional
Lactuca sativa [19] = experiment: Stimulation of germination of Lactuca sativa cv. Roman (lettuce) at 0.1 mM or 1 mM after 5 days relative to untreated control; type: functional; in short: as §1
Triticum aestivum [20] = experiment: Stimulation of hypocotyl length of Triticum aestivum cv. Cortex (wheat) at 0.1 mM or 1 mM after 5 days relative to untreated control; type: functional; in short: as §2
Triticum aestivum [21] = experiment: Stimulation of germination of Triticum aestivum cv. Cortex (wheat) at 0.1 mM or 1 mM after 5 days relative to untreated control; type: functional; in short: as §2
Solanum lycopersicum [22] = experiment: Stimulation of root length of Solanum lycopersicum cv. Tres Cantos (tomato) at 0.1 mM or 1 mM after 5 days relative to untreated control; type: functional; in short: as §1
Lepidium sativum [23] = experiment: Inhibition of germination of Lepidium sativum at 0.1 mM or 1 mM after 5 days relative to untreated control; type: functional
Lactuca sativa [24] = experiment: Stimulation of hypocotyl length of Lactuca sativa cv. Roman (lettuce) at 0.1 mM or 1 mM after 5 days relative to untreated control; type: functional; in short: as §1
Lactuca sativa [25] = experiment: Inhibition of root length of Lactuca sativa cv. Roman (lettuce) at 0.1 mM or 1 mM after 5 days relative to untreated control; type: functional; in short: as §1
Triticum aestivum [26] = experiment: Inhibition of root length of Triticum aestivum cv. Cortex (wheat) at 0.1 mM or 1 mM after 5 days relative to untreated control; type: functional; in short: as §2
Allium cepa [27] = experiment: Inhibition of hypocotyl length of Allium cepa cv. Valenciana (onion) at 0.1 mM or 1 mM after 5 days relative to untreated control; type: functional
Lepidium sativum [28] = experiment: Stimulation of hypocotyl length of Lepidium sativum at 0.1 mM or 1 mM after 5 days relative to untreated control; type: functional
Allium cepa [29] = experiment: Stimulation of hypocotyl length of Allium cepa cv. Valenciana (onion) at 0.1 mM or 1 mM after 5 days relative to untreated control; type: functional
Lepidium sativum [30] = experiment: Inhibition of hypocotyl length of Lepidium sativum at 0.1 mM or 1 mM after 4 days relative to untreated control
Allium cepa [31] = experiment: Stimulation of germination of Allium cepa cv. Valenciana (onion) at 0.1 mM or 1 mM after 5 days relative to untreated control; type: functional

Row | Compound | Activity (Lepidium sativum [1]) | inhibition (INH) (Lepidium sativum [3]) | Activity (Solanum lycopersicum [4]) | Activity (Lactuca sativa [5]) [%] | Activity (Lepidium sativum [6]) [%] | inhibition (Solanum lycopersicum [7]) | inhibition (INH) (Triticum aestivum [8]) [%] | inhibition (INH) (Allium cepa [10]) [%] | Activity (Triticum aestivum [11]) | inhibition (Allium cepa [13]) | inhibition (INH) (Solanum lycopersicum [14]) [%] | Activity (Solanum lycopersicum [17]) | Activity (Allium cepa [18]) [%] | Activity (Lactuca sativa [19]) | Activity (Triticum aestivum [20]) [%] | Activity (Triticum aestivum [21]) | Activity (Solanum lycopersicum [22]) [%] | inhibition (INH) (Lepidium sativum [23]) [%] | Activity (Lactuca sativa [24]) | inhibition (INH) (Lactuca sativa [25]) [%] | other results
1 | COc1nc(C)nc(NC(=O)NS(=O)(=O)c2ccccc2OCCCl)n1 [LOGRAN] | >40% | >40% | inactive | >40 | 20 | inactive | 20 | >40 | 20% | inactive | >40 | >40% | >40 | >40% | 20 | 20% | >40 | 20 | >40% | >40 | inhibition (INH) (Solanum lycopersicum [2]): >40%; inhibition (INH) (Triticum aestivum [9]): 20%; inhibition (INH) (Lactuca sativa [12]): >40%; Activity (Allium cepa [15]): inactive; inhibition (INH) (Lactuca sativa [16]): >40%; inhibition (INH) (Triticum aestivum [26]): 20%; inhibition (INH) (Allium cepa [27]): >40%; Activity (Lepidium sativum [28]): >40%; Activity (Allium cepa [29]): >40%; inhibition (INH) (Lepidium sativum [30]): >40%
2 | C=C1CC[C@H]2C(=C)CC[C@@H]3[C@H](OC(=O)[C@H]3CO)[C@@H]12 | >40% | >40% | inactive | 20 | <20 | inactive | 20 | >40 | 20% | inactive | >40 | >40% | >40 | <20% | 20 | <=20% | >40 | <20 | inactive | 20 | inhibition (INH) (Solanum lycopersicum [2]): >40%; inhibition (INH) (Triticum aestivum [9]): <=20%; inhibition (INH) (Lactuca sativa [12]): <20%; Activity (Allium cepa [15]): inactive; inhibition (Lactuca sativa [16]): inactive; inhibition (INH) (Triticum aestivum [26]): 20%; inhibition (INH) (Allium cepa [27]): >40%; Activity (Lepidium sativum [28]): >40%; Activity (Allium cepa [29]): >40%; inhibition (INH) (Lepidium sativum [30]): >40%
3 | C=C1C(=O)O[C@H]2[C@H]1CCC(=C)[C@@H]1CCC(=C)[C@@]12O | >=20% | >=20% | inactive | 20 | <20 | inactive | <20 | 20 | inactive | inactive | <20 | inactive | 20 | inactive | <20 | inactive | <20 | <20 | inactive | 20 | inhibition (Solanum lycopersicum [2]): inactive; Activity (Allium cepa [31]): inactive; inhibition (Triticum aestivum [9]): inactive; inhibition (Lactuca sativa [12]): inactive; inhibition (Lactuca sativa [16]): inactive; inhibition (Triticum aestivum [26]): inactive; inhibition (INH) (Allium cepa [27]): <20%; Activity (Lepidium sativum [28]): >=20%; Activity (Allium cepa [29]): <20%; inhibition (INH) (Lepidium sativum [30]): >=20%
4 | C=C1C(=O)O[C@H]2[C@H]1CCC(=C)[C@@H]1C[C@@H](O)C(=C)[C@@]12O [5ALPHA-HYDROXYISOZALUZANIN C] | >40% | >40% | inactive | <20 | >40 | inactive | 20 | >40 | >40% | inactive | >40 | >40% | >40 | 20% | 20 | inactive | >40 | >40 | 20% | <20 | inhibition (INH) (Solanum lycopersicum [2]): >40%; Activity (Allium cepa [31]): inactive; inhibition (Triticum aestivum [9]): inactive; inhibition (INH) (Lactuca sativa [12]): 20%; inhibition (INH) (Lactuca sativa [16]): 20%; inhibition (INH) (Triticum aestivum [26]): >40%; inhibition (INH) (Allium cepa [27]): >40%; Activity (Lepidium sativum [28]): >40%; Activity (Allium cepa [29]): >40%; inhibition (INH) (Lepidium sativum [30]): >40%
